From PubChem
PRMT1 FP inh = blocks human protein arginine methyltransferase 1. Q99873. recombinant PRMT1, activity-based probe fluorescence polarization. inhibition, % at 2.79 µM. 370,000 tested, 1.3% active;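 active = inhibition above about 21% made by adding two undisclosed values, limit read from the data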
PAD4 FP inh = PAD4 (human) enzyme inhibition | AID 485272 | inhibition, % at 6.36 µM | recombinant PAD4, RCA probe fluorescence polarization | 330,000 tested, 0.41% active;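 active = percent inhibition above a cutoff equal to the mean of all tested compounds plus 3 SD, cut at about 15% in these data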
GSTO1 counter = GSTO1 inhibition, counter-screen for RBBP9 inhibitors; P78417; recombinant GSTO1, activity-based probe fluorescence polarization; inhibition, % at 5.96 µM; 300,000 tested, 1.1% active; AID 1974;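 active = inhibition above the campaign mean inhibition plus 3 SD, cut at about 35% in these data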
Target sequence (P78417 whole entry, looked up): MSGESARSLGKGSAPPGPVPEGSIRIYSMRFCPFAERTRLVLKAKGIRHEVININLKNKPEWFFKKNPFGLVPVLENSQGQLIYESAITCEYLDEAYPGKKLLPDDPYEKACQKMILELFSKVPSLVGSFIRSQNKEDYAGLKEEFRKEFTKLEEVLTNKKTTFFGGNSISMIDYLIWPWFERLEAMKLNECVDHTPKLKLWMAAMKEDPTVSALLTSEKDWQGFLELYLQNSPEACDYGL
Apaf1 inhib = blocks human Apaf-1 apoptosome activity. AID 489030. reconstituted apoptosome caspase-3 activity, DEVD-Rh110 fluorescence. O14727. 330,000 tested, 0.71% active. inhibition, % at 20 µM; active = inhibition of at least 40% at 20 µM
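Material: reconstituted apoptosome with Apaf-1, cytochrome c, caspase-9, procaspase-3, dATP. Technique: Rh110 fluorescence intensity. Buffer or medium: pH 7.5 Hepes buffer with CHAPS, BSA, DTT. Times: 30 min plus 50 min, RT.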
TDP2 inh = TDP2 (human) inhibition, absorbance primary screen; 370,000 tested, 0.34% active; recombinant TDP2, T5PNP hydrolysis, p-nitrophenol absorbance 415 nm; inhibition, % at 12.8 µM;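 active = inhibition above the mean of all tested compounds plus 3 SD, set per campaign, cut at about 25% in these data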
Target sequence (O95551 whole entry, looked up): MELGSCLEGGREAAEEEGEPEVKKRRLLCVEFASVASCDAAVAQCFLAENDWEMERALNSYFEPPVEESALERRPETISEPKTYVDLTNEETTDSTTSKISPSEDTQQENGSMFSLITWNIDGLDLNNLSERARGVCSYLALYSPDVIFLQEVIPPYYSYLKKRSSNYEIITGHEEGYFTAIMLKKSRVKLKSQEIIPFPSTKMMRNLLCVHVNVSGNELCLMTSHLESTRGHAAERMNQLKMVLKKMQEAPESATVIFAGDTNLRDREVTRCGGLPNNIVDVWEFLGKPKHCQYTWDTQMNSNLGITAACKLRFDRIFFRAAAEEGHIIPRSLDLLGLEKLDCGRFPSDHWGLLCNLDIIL
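System – recombinant human TDP2 · Amount – 120 nM TDP2 per well · Buffer or medium – Mg2+-containing Tris-HCl buffer, pH 7.5 · Reagent – T5PNP substrate, 5 mM · Dosing – 12.8 µM single point, 1% DMSO · Incubation – 2 h at 37 °C · Measured by – epi absorbance · Read-out basis – percent inhibition · Benchmarks – high control without enzyme, low control DMSO plus TDP2 · Repeats – singlicate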
GSTO1 confirm = GSTO1 (human) inhibition, confirmation. 2,400 tested, 54% active. shares compounds with GSTO1 counter. recombinant GSTO1, probe fluorescence polarization. AID 2176. inhibition, % at 5.96 µM;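 active = inhibition above the primary screen's cutoff, its mean inhibition plus 3 SD, cut at about 35% in these data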;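 also: loss of polarization as inhibitors block binding of rhodamine sulfonate ester activity probe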
GSTO1 recomb ABPP = inhibitors of recombinant human GSTO1. shares compounds with GSTO1 counter. gel ABPP SE-Rh probe fluorescence. inhibition, % at 1 µM. 130 tested, 30% active;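 active = inhibition of the enzyme GSTO1 above about 75%, limit read from the data; inactive = inhibition below that limit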
Numbers stand for hits; i = inactive; nt = no result given. A selection: hits, their analogues and other compounds. The true share with any hit is near 2.6%.

SMILES	PRMT1 FP inh	PAD4 FP inh	GSTO1 counter	Apaf1 inhib	TDP2 inh	GSTO1 confirm	others
COC(=O)C(N)Cc1ccc(O)c(O)c1 (stereo unspecified)	i	i	90	i	i	i
COC(=O)NN=C1CCC(c2ccccc2)CC1 (stereo unspecified)	i	nt	nt	i	i	nt
N#CC(=C=[N-])c1nc2ccccc2nc1-[n+]1cccc(NC(=O)c2ccccc2)c1	i	i	59	i	i	i
Fc1cccc(Cl)c1CN1CCN(c2ncc(Cc3ccccc3)cn2)CC1	i	nt	nt	nt	i	nt
O=C1CCN(Cc2ccccc2)CCN1[C@H](COc1ccccc1)c1ccccc1	i	i	83	i	i	i
C=CCN1C(=O)[C@@H](CC(=O)NCCCC)[C@]2(C(=O)OC)CCCCC=C12	i	nt	nt	nt	i	nt
Cc1c(C(=O)OCC(=O)NC(=O)NC2CCCCC2)cccc1[N+](=O)[O-]	i	i	nt	i	i	nt
CCOC(=O)[C@]12CCCC=C1N(Cc1ccccc1)C(=O)[C@H](CC(=O)NCCCN1CCCC1=O)C2	i	nt	nt	nt	i	nt
Cc1cccc(NC(=O)CSc2cn[nH]n2)c1	i	i	i	i	i	nt
COc1ccccc1N(C(=O)CCl)c1cn(C(C)=O)c2ccccc12	i	i	70.6	i	i	79.1	GSTO1 recomb ABPP=i
COc1ccc(NC(=S)NNc2ccc(S(=O)(=O)Nc3ccccc3C(=O)O)cc2[N+](=O)[O-])cc1	i	i	67	i	i	80
COC(=O)Cc1ccc(OC2(C)CCN(Cc3ccccc3)C2)cc1 (stereo unspecified)	i	nt	nt	nt	i	nt
Cc1ccc(/C=C2\SC(=S)N(/N=C/c3cc([N+](=O)[O-])ccc3O)C2=O)o1	nt	i	50	i	nt	43
COc1cc2cccc(OC)c(=O)c2c(O)c1OC	i	i	i	i	i	nt
CC(=O)Oc1cccc2c1C(=O)c1c(OC(C)=O)cc(C(=O)O)cc1C2=O	i	i	56	i	i	i
CCN(C)C(=O)CNc1nnnn1-c1ccccc1	i	nt	nt	nt	i	nt
CCOC(=O)c1ccccc1NC1c2ccccc2C(=O)N1c1ccc(C)cn1 (stereo unspecified)	i	i	76	i	i	i
CC(C)c1ccc(C2CC(=O)N3CN(C)CSC3=C2C#N)cc1 (stereo unspecified)	nt	i	i	i	nt	nt
O=[N+]([O-])c1cc([N+](=O)[O-])c2cccnc2c1Oc1ccccc1O	i	i	50	nt	i	i
O=C(CCl)Nc1cccc(Oc2ccccc2)c1	i	i	71	i	i	97
Cc1cc(C)c(S(=O)(=O)NCc2cn3ccccc3n2)c(C)c1	i	i	38.9	i	i	i
O=C(NCC1CCCO1)NC1(C(F)(F)F)Oc2ccccc2O1 (stereo unspecified)	i	i	52	i	i	i
COc1ccc(-c2cc(C(=O)N3CCN(c4ncccn4)CC3)c3ccccc3n2)c(OC)c1	i	i	i	i	i	nt
Cc1ccc(O)c(N)c1	nt	i	nt	i	nt	nt
CCCNc1cc(=O)n(C)c(=O)n1C	i	i	i	i	i	nt
SMILES	PRMT1 FP inh	PAD4 FP inh	GSTO1 counter	Apaf1 inhib	TDP2 inh	GSTO1 confirm	others
N#CC(=C=[N-])c1nc2ccccc2nc1-[n+]1cccc(NC(=O)c2ccc(F)cc2)c1	i	i	59	i	i	i
O=C(CCl)Nc1ccc(-c2ccccc2)cc1	i	i	76	i	i	84
CCC(SC1=NCCS1)C(=O)Nc1nnc(-c2ccccc2OC)s1 (stereo unspecified)	i	i	59.5	i	i	60.6
O=C(CSc1nnc(-c2ccco2)c(-c2ccco2)n1)Nc1ccccc1	48	i	42	i	i	i
COc1ccc(OC)c(NC(=O)C2CCN(S(=O)(=O)c3cccs3)CC2)c1	i	i	i	i	i	nt
C=CCn1c(SCC(=O)c2ccc(O)c(O)c2)nnc1-c1cccnc1	i	i	40	i	i	i
CN=c1scc(-c2cccs2)n1/N=C/c1ccccc1O	i	i	i	i	i	nt
CC(C)(C)OC(=O)N1Cc2cc3ccccc3nc2C1	i	nt	nt	nt	i	nt
O=C(CCc1ccccc1)N[C@H]1[C@H](OC(=O)c2cccnc2)CCC[C@@]12C(=O)N(Cc1ccccc1)c1ccccc12	i	nt	nt	nt	i	nt
CS(=O)(=O)c1ccc2c(c1)sc1nc(=O)c(/C=C3/C=CC(=O)C(O)=C3)c(N)n12	i	i	44	i	i	i
Fc1cccc(CCN2CCNC[C@@H]2c2ccccc2)c1	i	i	nt	i	i	nt
ClCc1cc2ccccc2nc1Cl	i	i	43	i	i	95	GSTO1 recomb ABPP=i
CCCC[C@@H]1C(=O)N2N=Cc3cc(C)c(C)cc3[C@H]2N2N=Cc3cc(C)c(C)cc3[C@@H]12	i	nt	nt	nt	i	nt
CCc1n[nH]c(=S)n1/N=C/c1c(O)ccc2ccccc12	i	i	38	i	i	i
O=C1c2ccc(Oc3cccc([N+](=O)[O-])c3)cc2C(=O)N1c1ccccn1	i	i	i	i	i	nt
O=C(CCCCl)NC1=NN(c2ccccc2)C(=O)C1	i	i	i	nt	i	nt
CCOC(=O)C1=C(C)N(c2ccccc2)C(=O)/C1=C\c1ccc(O)c(OC)c1	42	i	62	i	i	i
Cc1ccc(S(=O)(=O)Nc2ccc(O)c3cccnc23)cc1	21	i	50	i	i	i
CCOC(=O)C1CCCN(C(=O)C2COc3ccccc3O2)C1 (stereo unspecified)	i	nt	nt	nt	i	nt
CCOC(=O)N1CCN(C(=O)C[C@H]2C(=O)N(CCCOC)C3=CCCCC[C@]32C(=O)OC)CC1	i	nt	nt	nt	i	nt
CCn1c(C)nc2cc(C(=O)N/N=C/c3cccc(O)c3O)ccc21	i	i	44.6	i	i	i
COC(=O)Cn1ccc2cc(S(=O)(=O)N3CCCCC3)ccc21	i	i	i	i	i	nt
Oc1cccc(/C=N/NC(=S)Nc2cccnc2)c1O	i	i	79.0	nt	i	i
COCCn1c(=O)[nH]c(=O)c2c1nc(-c1ccc(-c3ccc(Cl)cc3[N+](=O)[O-])o1)n2Cc1ccccc1	i	i	60	i	i	i
CC(C)CCn1c(=O)c2ccccc2n2c(CCl)nnc12	i	i	81.4	i	i	95.3	GSTO1 recomb ABPP=81.0
Cc1[nH]c2ccccc2c1/C=N\NC(=O)CNc1ccc2c(c1)OCO2	i	i	i	i	i	nt
COC(=O)c1ccccc1NC(=O)COC(=O)CSc1nnc(N)s1	i	i	45	i	i	i
CC(=O)NC(=S)Nc1ccccc1N1CCCCC1	i	i	i	i	i	nt
